Reference: ChEMBL document CHEMBL4422628, “Discovery of first-in-class thiazole-based dual FFA1/PPARδ agonists as potential anti-diabetic agents” (Eur J Med Chem, 2019)

How the values were obtained:
[1] = biological target: T1, Peroxisome proliferator-activated receptor delta (Homo sapiens, UniProt Q03181); assay: Transactivation of GAL4-fused human PPARdelta LBD expressed in HEK293 cells after 18 hrs by luciferase reporter gene assay; assay type: cell-based
T1 sequence (Q03181 whole entry): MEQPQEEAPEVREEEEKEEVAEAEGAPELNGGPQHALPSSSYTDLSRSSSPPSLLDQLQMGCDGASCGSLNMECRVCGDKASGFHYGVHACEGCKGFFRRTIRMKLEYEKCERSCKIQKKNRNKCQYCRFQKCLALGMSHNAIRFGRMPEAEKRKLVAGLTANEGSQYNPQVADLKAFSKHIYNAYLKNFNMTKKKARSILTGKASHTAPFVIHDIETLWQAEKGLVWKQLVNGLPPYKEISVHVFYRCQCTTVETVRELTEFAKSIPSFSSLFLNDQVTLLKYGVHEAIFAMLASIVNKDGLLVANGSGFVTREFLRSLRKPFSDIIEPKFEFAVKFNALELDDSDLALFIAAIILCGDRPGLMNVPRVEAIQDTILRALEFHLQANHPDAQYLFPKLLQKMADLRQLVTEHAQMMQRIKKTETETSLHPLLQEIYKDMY

[2] = biological target: T2, Free fatty acid receptor 1 (Homo sapiens, UniProt O14842); assay: Agonist activity at human FFA1 receptor expressed in CHO cells by Fluo 4-AM dye based FLIPR assay; assay type: cell-based
In short: (§1)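 hFFA1-expressing CHO cells were loaded for 1 h at 37 °C with buffer containing 2.5 μg/mL Fluo 4-AM, 0.1% fatty acid-free BSA and 2.5 mmol/L probenecid. Compounds were added and calcium flux was read on FLIPR. Activity = (A–B)/(C–B)×100%, where A is the compound response, B the vehicle response and C the 10 μM γ-linolenic acid response.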

[3] = biological target: T2, Free fatty acid receptor 1; assay: Agonist activity at human FFA1 receptor expressed in CHO cells assessed as activity percentage at 10 uM by Fluo 4-AM dye based FLIPR assay relative to control; assay type: cell-based; in short: as §1
[4] = biological target: T3, Peroxisome proliferator-activated receptor delta (Homo sapiens) (UniProt Q03181); assay: Transactivation of GAL4-fused human PPARdelta LBD expressed in HEK293 cells assessed as activity percentage at 10 uM after 18 hrs by luciferase reporter gene assay relative to control; assay type: cell-based
T3 sequence (whole entry): T1 sequence (Q03181 whole entry)
In short: (§2)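 HepG2 or HEK293 cells were transfected with pBIND-PPARα, -δ or -γ (GAL4 fusion). Compounds at varying concentrations were incubated for 18 h. Cells were then lysed and firefly and renilla luciferase were read by dual-luciferase assay.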

[5] = system: Mus musculus; assay: Antidiabetic activity in ob/ob mouse assessed as reduction in blood glucose AUC (0 to 120 mins) at 40 mg/kg, po administered as single dose pretreated for 30 mins followed by glucose-challenge by glucometric analysis relative to control; assay type: functional; parameters: scale not given: the % may be the effect or the level left
In short: (§3)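 Male ob/ob mice (six weeks old on arrival, acclimatized one week) were fasted 12 h and randomized (n = 6/group). Each received a single oral dose in 0.5% carboxymethyl cellulose vehicle, then 3 g/kg oral glucose 30 min later. Blood glucose was measured by glucometer at −30, 0, 15, 30, 60 and 120 min. Glucose AUC0-120min was calculated, mean ± SD.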

[6] = Half life in Sprague-Dawley rat at 3 mg/kg, po by LC-MS/MS analysis; assay type: ADME, organism-based; details: in vivo
[7] = Clearance in Sprague-Dawley rat at 3 mg/kg, po by LC-MS/MS analysis; assay type: ADME, organism-based; details: in vivo
[8] = system: Mus musculus; assay: Antidiabetic activity in ob/ob mouse assessed as reduction in blood glucose AUC (0 to 120 mins) at 100 mg/kg, po administered as single dose pretreated for 30 mins followed by glucose-challenge by glucometric analysis relative to control; assay type: functional; parameters: scale not given: the % may be the effect or the level left; in short: as §3
[9] = system: Mus musculus; assay: Antidiabetic activity in po dosed ob/ob mouse assessed as reduction in blood glucose AUC (0 to 120 mins) administered as single dose pretreated for 30 mins followed by glucose-challenge by glucometric analysis; assay type: functional, organism-based; in short: as §3
[10] = system: Mus musculus; assay: Antidiabetic activity in ob/ob mouse assessed as reduction in blood glucose AUC (0 to 120 mins) at 30 mg/kg, po administered as single dose pretreated for 30 mins followed by glucose-challenge by glucometric analysis relative to control; assay type: functional; parameters: scale not given: the % may be the effect or the level left; in short: as §3
[11] = biological target: T4, Peroxisome proliferator-activated receptor gamma (Homo sapiens, UniProt P37231); assay: Transactivation of GAL4-fused human PPARgamma LBD expressed in HEK293 cells after 18 hrs by luciferase reporter gene assay; assay type: cell-based; in short: as §2
T4 sequence (P37231 whole entry): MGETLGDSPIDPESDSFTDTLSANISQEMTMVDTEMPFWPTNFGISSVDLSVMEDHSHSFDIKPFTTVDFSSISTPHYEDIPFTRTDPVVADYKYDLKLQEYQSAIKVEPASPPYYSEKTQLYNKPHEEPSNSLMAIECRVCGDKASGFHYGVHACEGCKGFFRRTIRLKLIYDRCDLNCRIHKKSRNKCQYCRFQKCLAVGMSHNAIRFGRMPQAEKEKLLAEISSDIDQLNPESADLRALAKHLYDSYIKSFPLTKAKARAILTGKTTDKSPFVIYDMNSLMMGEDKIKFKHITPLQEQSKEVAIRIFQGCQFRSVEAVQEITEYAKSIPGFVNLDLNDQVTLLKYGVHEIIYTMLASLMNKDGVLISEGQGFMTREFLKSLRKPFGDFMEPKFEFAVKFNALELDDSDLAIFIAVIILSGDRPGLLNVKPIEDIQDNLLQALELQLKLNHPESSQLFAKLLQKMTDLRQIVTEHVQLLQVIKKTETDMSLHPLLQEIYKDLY

[12] = Cmax in Sprague-Dawley rat at 3 mg/kg, po by LC-MS/MS analysis; assay type: ADME, organism-based; parameters: dose 3 mg/kg, route oral; details: in vivo
[13] = system: Mus musculus; assay: Antidiabetic activity in ob/ob mouse assessed as change in blood glucose AUC (0 to 120 mins) at 10 mg/kg, po administered as single dose pretreated for 30 mins followed by glucose-challenge by glucometric analysis relative to control; assay type: functional; in short: as §3
[14] = AUC (0 to 24 hrs) in Sprague-Dawley rat at 3 mg/kg, po by LC-MS/MS analysis; assay type: ADME, organism-based; parameters: dose 3 mg/kg, time < 24 hr, route oral; details: in vivo
[15] = biological target: T5, Peroxisome proliferator-activated receptor alpha (Homo sapiens, UniProt Q07869); assay: Transactivation of GAL4-fused human PPARalpha LBD expressed in HEK293 cells after 18 hrs by luciferase reporter gene assay; assay type: cell-based; in short: as §2
T5 sequence (Q07869 whole entry): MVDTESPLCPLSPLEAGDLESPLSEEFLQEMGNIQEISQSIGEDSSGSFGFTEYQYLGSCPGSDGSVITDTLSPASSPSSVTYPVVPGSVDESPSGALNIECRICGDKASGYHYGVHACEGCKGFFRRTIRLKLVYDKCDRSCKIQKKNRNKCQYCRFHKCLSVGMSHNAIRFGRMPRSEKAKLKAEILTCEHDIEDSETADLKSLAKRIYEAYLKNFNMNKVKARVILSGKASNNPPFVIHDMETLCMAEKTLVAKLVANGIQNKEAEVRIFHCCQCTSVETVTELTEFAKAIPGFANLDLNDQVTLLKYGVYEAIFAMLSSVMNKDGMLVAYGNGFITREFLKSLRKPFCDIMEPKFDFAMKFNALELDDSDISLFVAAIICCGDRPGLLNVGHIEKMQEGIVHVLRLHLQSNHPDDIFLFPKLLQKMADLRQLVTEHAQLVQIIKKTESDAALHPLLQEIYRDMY

T2 sequence (O14842 whole entry): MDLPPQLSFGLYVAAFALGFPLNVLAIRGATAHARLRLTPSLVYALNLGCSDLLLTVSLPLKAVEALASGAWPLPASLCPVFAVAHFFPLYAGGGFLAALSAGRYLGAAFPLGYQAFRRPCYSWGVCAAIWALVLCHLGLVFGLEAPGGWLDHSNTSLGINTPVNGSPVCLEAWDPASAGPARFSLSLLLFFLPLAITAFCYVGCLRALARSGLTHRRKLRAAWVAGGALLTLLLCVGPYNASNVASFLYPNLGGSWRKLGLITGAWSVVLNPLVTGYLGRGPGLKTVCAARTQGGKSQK

EC50 [1] [nM]	EC50 [2] [nM]	Activity [3] [%]	Activity [4] [%]	Structure (SMILES)	further results
315	> 10000			Cc1cc(OCc2sc(-c3ccc(C(F)(F)F)cc3)nc2C)ccc1OCC(=O)O	
306	79			Cc1nc(-c2ccc(F)cc2)sc1COc1ccc2c(c1)OCC2CC(=O)O (stereo not drawn)	
> 10000	> 10000	5	35	Cc1cc(OCc2csc(-c3ccccc3)n2)ccc1OCC(=O)O	
1160	247			Cc1cccc(-c2nc(C)c(COc3ccc(OCC(=O)O)c(F)c3)s2)c1	
				Cc1cc(OCCCS(C)(=O)=O)cc(C)c1-c1cccc(COc2ccc3c(c2)OC[C@H]3CC(=O)O)c1	Activity [5]: 15.7%
529	251			[2H]C([2H])(Cc1ccc(OCc2sc(-c3ccc(F)cc3)nc2C)cc1)C(=O)O	
729	112			Cc1nc(-c2ccc(F)cc2)sc1COc1ccc(OCC(=O)O)c(F)c1	
780	185			Cc1nc(-c2cccc(F)c2)sc1COc1ccc(OCC(=O)O)c(F)c1	
> 10000	> 10000	2	8	O=C(O)COc1ccc(OCc2ncc(-c3ccccc3)o2)cc1F	
863	102			Cc1nc(-c2ccccc2)sc1COc1ccc2c(c1)OCC2CC(=O)O (stereo not drawn)	
376	325			[2H]C([2H])(Cc1ccc(OCc2sc(-c3ccc(C(F)(F)F)cc3)nc2C)cc1)C(=O)O	
564	156			Cc1ccc(-c2nc(C)c(COc3ccc(OCC(=O)O)c(F)c3)s2)cc1	
436	149			Cc1nc(-c2ccc(C(F)(F)F)cc2)sc1COc1ccc(OCC(=O)O)c(F)c1	
> 10000	> 10000	42	12	Cc1sc(-c2ccccc2)nc1CNc1ccc(OCC(=O)O)c(F)c1	
> 10000	> 10000	1	9	Cc1cc(OCc2nnc(-c3ccccc3)s2)ccc1OCC(=O)O	
2660	1350			Cc1nc(-c2ccccc2)oc1COc1ccc(OCC(=O)O)c(F)c1	

EC50 [1] [nM]	EC50 [2] [nM]	Activity [3] [%]	Activity [4] [%]	Structure (SMILES)	further results
264	105			Cc1nc(-c2ccc(Cl)cc2)sc1COc1ccc2c(c1)OCC2CC(=O)O (stereo not drawn)	
1320	374			Cc1nc(-c2ccccc2)sc1COc1ccc(OCC(=O)O)c(F)c1	
218	94			Cc1ccc(-c2nc(C)c(COc3ccc4c(c3)OCC4CC(=O)O)s2)cc1 (stereo not drawn)	
> 10000	> 10000	19	4	O=C(O)COc1ccc(OCc2nnc(-c3ccccc3)s2)cc1F	
> 10000	> 10000	31	23	O=C(O)COc1ccc(OCc2ncc(-c3ccccc3)s2)cc1F	
972	590			[2H]C([2H])(Cc1ccc(OCc2sc(-c3ccccc3)nc2C)cc1)C(=O)O	
> 10000	> 10000	6	3	O=C(O)COc1ccc(OCc2nnc(-c3ccccc3)o2)cc1F	
920	156			COc1ccc(-c2nc(C)c(COc3ccc4c(c3)OCC4CC(=O)O)s2)cc1 (stereo not drawn)	
> 10000	370			Cc1nc(-c2ccccc2)sc1COc1ccc(S(=O)(=O)CC(=O)O)cc1	
> 10000	> 10000	37	31	Cc1sc(-c2ccccc2)nc1COc1ccc(OCC(=O)O)c(F)c1	
> 10000	> 10000	15	11	O=C(O)COc1ccc(OCc2nc(-c3ccccc3)cs2)cc1F	
> 10000	> 10000	23	20	O=C(O)COc1ccc(OCc2csc(-c3ccccc3)n2)cc1F	
1650	> 10000	13		Cc1cc(OCc2sc(-c3ccccc3)nc2C)ccc1OCC(=O)O	
> 10000	253			Cc1nc(-c2ccc(F)cc2)sc1COc1ccc(S(=O)(=O)CC(=O)O)cc1	
> 10000	> 10000	2	12	Cc1cc(OCc2ncc(-c3ccccc3)o2)ccc1OCC(=O)O	

Structure (SMILES)	EC50 [1] [nM]	EC50 [2] [nM]	Activity [3] [%]	Activity [4] [%]	further results
Cc1nc(-c2ccc(C(F)(F)F)cc2)sc1COc1ccc2c(c1)OC[C@H]2CC(=O)O	102	68			half-life [6]: 4.31 h; CL/F [7]: 0.279 mL/min/kg; Activity [8]: 10.9%; Activity [9]: Dose-dependent effect; Activity [10]: 6.1%; EC50 [11]: > 10000 nM; Cmax [12]: 9450 ng/mL; Activity [13]: 1.1%; AUC(0-t) at 24 h [14]: 95600 ng·h/mL; EC50 [15]: > 10000 nM
Cc1nc(-c2ccc(C(F)(F)F)cc2)sc1COc1ccc2c(c1)OCC2CC(=O)O (stereo not drawn)	175	113			
